PKD1 kinase inh – PKD1 (human) kinase inhibition | PKD1 kinase fluorescence polarization assay | inhibition, % (test concentration not listed) | hit rate 0.056% among 200,000
ABCG2 block – blocks JC-1 efflux by human ABCG2 transporter. inhibition, % at 6.6 µM. IgMXP3 cells, flow cytometry. hit rate 0.1% among 190,000;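 active = inhibition above 80%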;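 note: 0% = DMSO and 100% = nicardipine control wells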
Target sequence (Q9UNQ0 whole entry, looked up): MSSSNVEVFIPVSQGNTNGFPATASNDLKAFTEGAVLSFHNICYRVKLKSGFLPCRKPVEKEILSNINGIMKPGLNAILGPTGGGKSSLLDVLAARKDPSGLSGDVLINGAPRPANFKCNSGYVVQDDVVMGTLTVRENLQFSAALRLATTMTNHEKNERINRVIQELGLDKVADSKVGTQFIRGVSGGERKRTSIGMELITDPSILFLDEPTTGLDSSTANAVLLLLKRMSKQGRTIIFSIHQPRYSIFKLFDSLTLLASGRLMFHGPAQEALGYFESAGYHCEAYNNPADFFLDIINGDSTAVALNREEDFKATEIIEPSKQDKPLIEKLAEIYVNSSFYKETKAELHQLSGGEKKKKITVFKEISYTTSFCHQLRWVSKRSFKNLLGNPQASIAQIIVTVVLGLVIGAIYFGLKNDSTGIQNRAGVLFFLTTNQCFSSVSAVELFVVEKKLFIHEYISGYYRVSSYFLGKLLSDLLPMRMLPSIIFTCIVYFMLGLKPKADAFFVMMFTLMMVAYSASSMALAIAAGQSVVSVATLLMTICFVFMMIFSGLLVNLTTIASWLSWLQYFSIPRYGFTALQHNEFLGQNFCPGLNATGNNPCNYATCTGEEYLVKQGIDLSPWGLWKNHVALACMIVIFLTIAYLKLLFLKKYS
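material = IgMXP3 (ABCG2) plus far-red-tagged CCRF-Adr (ABCB1) cells | amount = 3 million cells/mL, equal mix of both lines | also added = JC-1 transporter substrate | dosing = one concentration, 6.6 µM final | schedule = 10 min at 25 °C | measured by = flow cytometric JC-1 green MFI at 530 nm | read-out basis = percent efflux inhibition, scaled nicardipine 100% to DMSO 0%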
ABCB1 block – inhibitors of human ABCB1 transporter, ABCG2 counter-screen | P08183 | CCRF-Adr cells, JC-1 efflux, flow cytometry | inhibition, % at 6.6 µM | hit rate 0.067% among 190,000 | AID 1326; in the data active = inhibition above about 40%;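 note: 0% = vehicle and 100% = reference inhibitor; higher value means more JC-1 retained so stronger ABCB1 efflux block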
L major viab – reduces viability of Leishmania major promastigotes. inhibition, % at 10 µM. resazurin fluorescence viability. hit rate 9% among 200,000;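 note: promastigotes grown with compound for 44 hours at 28 °C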
Avidin bead fluor – avidin bead compound fluorescence profile. Avidin beads, compound fluorescence 488/530 nm, flow cytometry; active compounds read high. fluorescence (KMESF) at 10 µM. hit rate 0.38% among 220,000. AID 1775; in the data active = fluorescence above about 47
GSH fluor – compound fluoresces at 488/530 nm on GSH beads; GSH beads flow cytometry, compound fluorescence 488/530 nm; active compounds read high; hit rate 0.25% among 190,000; fluorescence (KMESF) at 10 µM; in the data active = fluorescence above about 89;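 note: glutathione beads carrying GST-tagged Bcl family fusion proteins plus one bare bead set; values are compound well signal with DMSO vehicle wells as background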
The depositor's hits bear a star; / = no result given. The entries come from a sample that favours hits as a whole. Cut-off read from the data, not from the text of the source, unless noted: active = inhibition above about 50%; inactive = the rest.

SMILES	PKD1 kinase inh	ABCG2 block	ABCB1 block	L major viab	Avidin bead fluor	GSH fluor
CN1CCN(S(=O)(=O)c2ccc(Sc3nnnn3-c3ccccc3)c([N+](=O)[O-])c2)CC1	-6	0	1	100*	12	27
CCn1c(CCNC(=O)c2ccc(OC)cc2)nnc1SCC(=O)Nc1ccccc1F	2	16	0	-5	10	18
Nc1c2ccccc2nc2ccccc12	/	/	/	/	7	/
CCC(C)NS(=O)(=O)c1ccc(OCC(=O)NCc2ccccn2)cc1 (centres undefined)	3	2	0	4	16	14
Cc1ccc(S(=O)(=O)Nc2ccc(NC(=O)Nc3cccc(C(F)(F)F)c3)cc2)cc1	-6	-3	0	70*	3	10
COCCNc1ccc(N2C(=O)C3CCCCC3C2=O)cc1[N+](=O)[O-] (centres undefined)	4	3	2	1	6	20
O=C(O)C1Cc2ccccc2CN1C(=O)CCl (centres undefined)	5	2	1	-6	21	15
Cc1ccc(S(=O)(=O)Nc2cc(C(=O)NCCN3CCCC3)ccc2N2CCCCC2)cc1	14	11	2	99*	8	15
CCOC(=O)N/N=C/c1cccc(Cl)c1Cl	-2	15	-1	-2	14	22
CC(=O)N1CCN(c2c(F)c(F)c(C(F)(F)F)c(F)c2F)CC1	3	2	1	-8	9	9
CN(C)CCN(Cc1ccc(Cl)cc1)c1ccccn1	-1	0	-1	99*	4	19
COc1ccccc1NC(=O)CN1CCN(c2ccccc2)CC1	-1	6	0	0	8	16
CS(=O)(=O)N1CCN(c2ccc([N+](=O)[O-])c(NCc3ccc(Cl)cc3)c2)CC1	0	2	1	23	15	99*
CCOc1ccc(N2C(=O)/C(=C\c3ccc(O)c(OC)c3)S(=O)(=O)C2c2cccc([N+](=O)[O-])c2)cc1 (centres undefined)	-12	-2	-1	22	14	11
COc1ccc(F)cc1C(=O)C1CCCN(Cc2ccc(Sc3nncn3C)o2)C1 (centres undefined)	-5	0	0	14	9	14
COc1ccc(C2(C#N)CCC(=O)N2c2ccccc2)cc1 (centres undefined)	/	/	/	/	7	/
Cc1c(CCOC(=O)C23CC4(C)CC(C)(CC(C)(C4)C2)C3)sc[n+]1CC(=O)c1ccccc1	2	6	1	23	9	13
COc1ccc(-c2noc(CSc3nnc(-c4ccncc4)n3-c3ccc(F)cc3)n2)cc1OC	-1	5	2	72*	12	50
COc1ccc(OC)c(NC(=O)c2cccc(S(=O)(=O)N(Cc3ccccc3)c3ccccc3OC)c2)c1	-1	7	1	96*	21	13
O=C(c1cc2c(s1)-c1ccccc1S(=O)(=O)C2)N1CCN(Cc2ccccc2)CC1	1	-1	-2	1	151*	19
CN1C(=O)CC(N2CCN(CC(=O)N3CCCC3)CC2)C1=O (centres undefined)	-7	-2	-2	-4	17	22
O=C(CCC1CCCN(C2C3CC4CC(C3)CC2C4)C1)NCc1ccc(F)c(F)c1 (centres undefined)	-6	-1	0	56*	6	13
OCCC1CN(Cc2nc(-c3ccccc3)cs2)CCN1Cc1ccc(F)cc1 (centres undefined)	-2	10	2	79*	11	13
C=CCn1c(C)cc(C2=NNC(=NCc3ccccc3)SC2)c1C	-6	8	2	48	12	11
CCCN(Cc1ccccc1)C(=S)Nc1cccc(C)c1C	-1	5	1	12	12	10
SMILES	PKD1 kinase inh	ABCG2 block	ABCB1 block	L major viab	Avidin bead fluor	GSH fluor
CCCCN(CC)CCCNC(=O)c1cc2cc3ccc(OC)cc3nc2o1	-10	12	0	96*	10	39
CCCCNC(=O)N1CCN(Cc2cccc(F)c2)CC1	-4	5	2	-5	2	9
Cn1c(=O)oc2cc(S(=O)(=O)N3CCCC(C(=O)NC4CCCc5ccccc54)C3)ccc21 (centres undefined)	13	2	1	3	6	18
O=C(NCCCN1CCOCC1)c1csc2c1CCCC2	-1	0	0	85*	8	16
O=C(NCCN1CCOCC1)c1ccc([N+](=O)[O-])cc1[N+](=O)[O-]	3	8	-1	71*	12	29
Cc1ccccc1NC(=O)N1CCCC(c2nc(-c3ccc(F)cc3)no2)C1 (centres undefined)	-1	4	1	2	19	12
COc1ccc(S(=O)(=O)N2CCCCCC2)cc1C(=O)OCC(=O)NC(N)=O	4	5	0	-6	10	26
CCCOC(=O)c1ccc(-c2ccc(C=O)o2)cc1	-9	10	0	44	12	16
Cc1onc(-c2ccccc2)c1C(=O)N/N=C(\N)COc1ccc(Cl)cc1	1	6	1	-4	14	38
CCOC(=O)c1c(NC(=O)Cn2cnc3scc(-c4ccc(C)cc4)c3c2=O)sc(C)c1C	6	-10	0	24	6	14
CN1CCN(c2ccccc2NC(=O)c2ccc(Br)o2)CC1	41	6	1	3	6	28
COc1cc(/C=C/c2ccc3cccc(OC)c3n2)c(OC(C)=O)c([N+](=O)[O-])c1	2	5	1	14	16	4
O=C(NCc1ccc(F)cc1)C(Cc1ccccc1)NS(=O)(=O)c1cccs1 (centres undefined)	0	-4	0	100*	18	9
Cc1ccc(C(C(=O)NC2CCCCC2)N(C(=O)CCCC(=O)Nc2ccccn2)c2ccc3c(c2)OCCO3)cc1 (centres undefined)	2	1	0	68*	15	10
N#CC1=C2N=C(N)c3ccccc3N2C2=C(C(=O)CCC2)C1c1cccc(Cl)c1 (centres undefined)	-7	4	0	81*	7	16
O=S(=O)(c1ccc(Nc2ccc(-c3ccc4c(c3)OCCO4)nn2)cc1)N1CCCC1	-6	0	0	23	15	13
Cc1ccc(NC(C)C(=O)N/N=C/c2ccc([N+](=O)[O-])s2)cc1 (centres undefined)	6	2	0	100*	10	21
O=C(Nc1cccc(Cl)c1)Nc1ccc(Br)cc1F	6	26	0	68*	6	7
COc1cc(CNCCO)cc(Br)c1OCc1cccs1	-7	3	1	88*	21	15
Cc1ccc(Nc2nnc(SCC(=O)Nc3ccc(S(=O)(=O)N4CCOCC4)cc3)s2)cc1	-5	3	0	40	36	10
COc1ccc(CN2CN(S(=O)(=O)c3ccccc3)c3nc4ccccc4nc32)cc1	/	/	/	/	5	/
c1ccc(OCCCN2CCCC2)cc1	0	2	0	0	6	48
O=C(O)CC1S/C(=N/N=C/c2ccc([N+](=O)[O-])cc2)N(c2ccc(O)cc2)C1=O (centres undefined)	0	1	0	-8	5	19
C[N+]1(CC(=O)OC2CCCCCCCCCCC2)CCCC1	-5	-2	0	100*	4	13
COC(=O)COc1cccc(NC(=O)COc2ccccc2)c1	-6	2	0	91*	10	8
O=C(/C=C/c1ccc([N+](=O)[O-])s1)N1CCCC1	-3	2	0	88*	10	22
CCOC(=O)c1c(-c2ccc(OC)c(OC)c2)csc1NC(=O)C1CCCO1 (centres undefined)	4	11	2	100*	9	23
